Assay results taken from ChEMBL document CHEMBL1139344, “Antagonists of the human A(2A) adenosine receptor. 4. Design, synthesis, and preclinical evaluation of 7-aryltriazolo[4,5-d]pyrimidines” (J Med Chem, 2009).
Converted amounts (≈) assume the structure as drawn. The source made the active and inactive calls. The calls are words filed in the database; no cut-off is given here.

How the values were obtained:
Adenosine receptor A2b = target: T1, Adenosine receptor A2b (Homo sapiens, UniProt P29275); experiment: Displacement of radioligand from human recombinant adenosine A2B receptor at 21 degC after 60 mins by cell-based microplate scintillation counting
T1 sequence (P29275 whole entry): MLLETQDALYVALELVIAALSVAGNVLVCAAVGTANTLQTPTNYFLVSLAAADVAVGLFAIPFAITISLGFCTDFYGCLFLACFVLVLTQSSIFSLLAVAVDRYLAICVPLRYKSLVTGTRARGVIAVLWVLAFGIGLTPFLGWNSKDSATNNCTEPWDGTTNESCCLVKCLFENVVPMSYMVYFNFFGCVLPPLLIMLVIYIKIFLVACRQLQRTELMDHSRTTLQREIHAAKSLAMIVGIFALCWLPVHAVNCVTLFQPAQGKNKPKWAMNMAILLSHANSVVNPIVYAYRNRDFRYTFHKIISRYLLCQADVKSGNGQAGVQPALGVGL

Adenosine receptor A3 = target: T2, Adenosine receptor A3 (Homo sapiens, UniProt P0DMS8); experiment: Displacement of radioligand from human recombinant adenosine A3 receptor at 21 degC after 60 mins by cell-based microplate scintillation counting
T2 sequence (P0DMS8 whole entry): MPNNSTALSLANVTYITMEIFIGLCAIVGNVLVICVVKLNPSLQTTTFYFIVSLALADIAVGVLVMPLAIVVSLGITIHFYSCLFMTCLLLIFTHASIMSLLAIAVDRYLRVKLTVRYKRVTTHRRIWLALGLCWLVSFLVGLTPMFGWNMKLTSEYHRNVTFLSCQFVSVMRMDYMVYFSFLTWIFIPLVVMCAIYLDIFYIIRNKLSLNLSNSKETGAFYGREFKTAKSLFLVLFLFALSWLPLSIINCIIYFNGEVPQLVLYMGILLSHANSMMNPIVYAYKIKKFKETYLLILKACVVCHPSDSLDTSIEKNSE

Adenosine receptor A2a [1] = target: T3, Adenosine receptor A2a (Homo sapiens, UniProt P29274); experiment: Displacement of radioligand from human recombinant adenosine A2A receptor at 21 degC after 90 mins by cell-based microplate scintillation counting
Rattus norvegicus [2] = experiment: Reversal of haloperidol-induced hypolocomotion in po dosed Sprague-Dawley rat assessed as time spent for locomotor activity administered 15 mins prior to testing done for 60 mins; assay type: functional, organism-based
How it was run: (§1)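 Haloperidol (0.2 mg/kg ip) used to induce hypolocomotion; antagonist given orally over 0.01-10 mg/kg in mouse and rat; activity scored as time spent active during a 60 min session; p < 0.05 versus vehicle (+haloperidol) control; minimal effective dose taken as lowest active dose.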

Adenosine receptor A1 = target: T4, Adenosine receptor A1 (Homo sapiens, UniProt P30542); experiment: Displacement of radioligand from human recombinant adenosine A1 receptor at 21 degC after 90 mins by cell-based microplate scintillation counting
T4 sequence (P30542 whole entry): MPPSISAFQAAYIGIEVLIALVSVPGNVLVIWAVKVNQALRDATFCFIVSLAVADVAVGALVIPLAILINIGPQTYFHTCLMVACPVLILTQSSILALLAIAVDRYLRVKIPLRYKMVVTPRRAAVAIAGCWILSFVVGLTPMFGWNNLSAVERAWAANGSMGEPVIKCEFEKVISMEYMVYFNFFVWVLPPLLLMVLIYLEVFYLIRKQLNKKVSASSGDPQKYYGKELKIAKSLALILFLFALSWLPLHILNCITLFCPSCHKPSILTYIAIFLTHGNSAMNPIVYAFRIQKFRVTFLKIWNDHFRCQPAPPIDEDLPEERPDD

Mus musculus [3] = experiment: Reversal of haloperidol-induced hypolocomotion in po dosed TO mouse assessed as time spent for locomotor activity administered 120 mins prior to testing done for 60 mins; assay type: functional, organism-based; how it was run: as §1
[4] = target: T5, Adenosine receptor A1 (Homo sapiens) (UniProt P30542); conditions: CHO-K1
T5 sequence (whole entry): T4 sequence (P30542 whole entry)

Adenosine receptor A2a [5] = target: T3, Adenosine receptor A2a; conditions: CHO-K1
Mus musculus [6] = experiment: Increase in locomotor activity in mouse at 100 mg/kg administered for 4 days; assay type: functional, organism-based; design: dose 100 mg/kg
[7] = target: T6, Adenosine receptor A2b (Homo sapiens) (UniProt P29275); conditions: CHO-K1
T6 sequence (whole entry): T1 sequence (P29275 whole entry)

[8] = target: T7, Adenosine receptor A3 (Homo sapiens) (UniProt P0DMS8); conditions: CHO-K1
T7 sequence (whole entry): T2 sequence (P0DMS8 whole entry)

Homo sapiens [9] = organism: Homo sapiens; experiment: Selectivity for human recombinant adenosine A2A receptor over human recombinant adenosine A3 receptor by cell-based assay
Mus musculus [10] = experiment: Reversal of haloperidol-induced hypolocomotion in TO mouse assessed as time spent for locomotor activity at 30 mg/kg, po administered 15 mins prior and measured for 60 mins; assay type: functional, organism-based; design: dose 30 mg/kg
Homo sapiens [11] = organism: Homo sapiens; experiment: Selectivity for human recombinant adenosine A2A receptor over human recombinant adenosine A2B receptor by cell-based assay
Rattus norvegicus [12] = experiment: Reversal of haloperidol-induced hypolocomotion in Sprague-Dawley rat assessed as time spent for locomotor activity at 30 mg/kg, po administered 120 mins prior and measured for 60 mins; assay type: functional, organism-based; design: dose 30 mg/kg
Liver microsomes = experiment: Metabolic stability in rat liver microsomes after 30 mins; assay type: ADME, Microsome; conditions: 0.5 h
How it was run: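 Turnover by rodent liver microsomes measured as percent turnover after 30 min.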

Homo sapiens [13] = organism: Homo sapiens; experiment: Selectivity for human recombinant adenosine A2A receptor over human recombinant adenosine A1 receptor by cell-based assay
[14] = Aqueous solubility in phosphate buffered saline; assay type: physicochemical
Mus musculus [15] = experiment: Reversal of haloperidol-induced hypolocomotion in TO mouse assessed as time spent for locomotor activity at 1 mg/kg, po administered 15 mins prior to testing done for 60 mins; assay type: functional, organism-based; design: dose 1 mg/kg; how it was run: as §1
[16] = target: Voltage-gated inwardly rectifying potassium channel KCNH2 (Homo sapiens, UniProt Q12809); experiment: Binding affinity to human ERG at 30 uM by patch clamp technique
How it was run: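 hERG potassium channel examined by patch clamp at concentrations up to 30 µM, the maximal concentration reached in the protocol; response compared with vehicle alone.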

[17] = Tmax in Sprague-Dawley rat at 2 mg/kg, iv; assay type: ADME, organism-based; design: dose 2 mg/kg, route intravenous; conditions: in vivo
Brain = experiment: Drug uptake in Sprague-Dawley rat brain at 2 mg/kg, iv; assay type: ADME, organism-based; design: dose 2 mg/kg, route intravenous; conditions: in vivo
How it was run: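 Male Sprague-Dawley rats dosed intravenously at 2 mg kg^-1; brain uptake calculated as brain/plasma AUClast ratio.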

Mus musculus [18] = experiment: Toxicity in mouse at 100 mg/kg administered for 4 days; assay type: organism-based; design: dose 100 mg/kg; conditions: in vivo, 96 h
[19] = Half life in Sprague-Dawley rat at 2 mg/kg, iv; assay type: ADME, organism-based; design: dose 2 mg/kg, route intravenous; conditions: in vivo
[20] = Apparent permeability across human Caco-2 cell membrane; assay type: ADME, cell-based; conditions: read-out: permeability
[21] = Oral bioavailability in Sprague-Dawley rat; assay type: ADME, organism-based; conditions: in vivo
Rattus norvegicus [22] = experiment: Reversal of haloperidol-induced hypolocomotion in po dosed Sprague-Dawley rat assessed as minimal effective dose administered 120 mins prior to testing done for 60 mins; assay type: functional; conditions: read-out: MED; how it was run: as §1
Mus musculus [23] = experiment: Reversal of haloperidol-induced hypolocomotion in po dosed TO mouse assessed as minimal effective dose administered 15 mins prior to testing done for 60 mins; assay type: functional; conditions: read-out: MED; how it was run: as §1
[24] = Solubility at neutral pH; assay type: physicochemical
Rattus norvegicus [25] = experiment: Reversal of haloperidol-induced hypolocomotion in Sprague-Dawley rat assessed as time spent for locomotor activity at 1 mg/kg, po administered 120 mins prior to testing done for 60 mins; assay type: functional, organism-based; design: dose 1 mg/kg; how it was run: as §1
Mus musculus [26] = experiment: Reversal of haloperidol-induced hypolocomotion in TO mouse assessed as time spent for locomotor activity at 0.3 mg/kg, po administered 15 mins prior to testing done for 60 mins; assay type: functional, organism-based; design: dose 0.3 mg/kg; how it was run: as §1

T3 sequence (P29274 whole entry): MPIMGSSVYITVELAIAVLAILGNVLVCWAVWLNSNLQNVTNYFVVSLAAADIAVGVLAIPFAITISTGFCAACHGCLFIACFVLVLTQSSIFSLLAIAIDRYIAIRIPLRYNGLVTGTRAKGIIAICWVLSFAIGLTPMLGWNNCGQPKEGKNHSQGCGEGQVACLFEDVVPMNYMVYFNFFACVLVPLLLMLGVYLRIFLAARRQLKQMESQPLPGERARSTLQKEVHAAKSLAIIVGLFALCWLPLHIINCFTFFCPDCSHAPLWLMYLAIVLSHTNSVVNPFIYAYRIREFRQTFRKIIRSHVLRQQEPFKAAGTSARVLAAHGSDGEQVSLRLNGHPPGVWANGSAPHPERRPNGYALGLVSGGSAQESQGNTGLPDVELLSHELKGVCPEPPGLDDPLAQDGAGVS
Voltage-gated inwardly rectifying potassium channel KCNH2, sequence (Q12809 whole entry): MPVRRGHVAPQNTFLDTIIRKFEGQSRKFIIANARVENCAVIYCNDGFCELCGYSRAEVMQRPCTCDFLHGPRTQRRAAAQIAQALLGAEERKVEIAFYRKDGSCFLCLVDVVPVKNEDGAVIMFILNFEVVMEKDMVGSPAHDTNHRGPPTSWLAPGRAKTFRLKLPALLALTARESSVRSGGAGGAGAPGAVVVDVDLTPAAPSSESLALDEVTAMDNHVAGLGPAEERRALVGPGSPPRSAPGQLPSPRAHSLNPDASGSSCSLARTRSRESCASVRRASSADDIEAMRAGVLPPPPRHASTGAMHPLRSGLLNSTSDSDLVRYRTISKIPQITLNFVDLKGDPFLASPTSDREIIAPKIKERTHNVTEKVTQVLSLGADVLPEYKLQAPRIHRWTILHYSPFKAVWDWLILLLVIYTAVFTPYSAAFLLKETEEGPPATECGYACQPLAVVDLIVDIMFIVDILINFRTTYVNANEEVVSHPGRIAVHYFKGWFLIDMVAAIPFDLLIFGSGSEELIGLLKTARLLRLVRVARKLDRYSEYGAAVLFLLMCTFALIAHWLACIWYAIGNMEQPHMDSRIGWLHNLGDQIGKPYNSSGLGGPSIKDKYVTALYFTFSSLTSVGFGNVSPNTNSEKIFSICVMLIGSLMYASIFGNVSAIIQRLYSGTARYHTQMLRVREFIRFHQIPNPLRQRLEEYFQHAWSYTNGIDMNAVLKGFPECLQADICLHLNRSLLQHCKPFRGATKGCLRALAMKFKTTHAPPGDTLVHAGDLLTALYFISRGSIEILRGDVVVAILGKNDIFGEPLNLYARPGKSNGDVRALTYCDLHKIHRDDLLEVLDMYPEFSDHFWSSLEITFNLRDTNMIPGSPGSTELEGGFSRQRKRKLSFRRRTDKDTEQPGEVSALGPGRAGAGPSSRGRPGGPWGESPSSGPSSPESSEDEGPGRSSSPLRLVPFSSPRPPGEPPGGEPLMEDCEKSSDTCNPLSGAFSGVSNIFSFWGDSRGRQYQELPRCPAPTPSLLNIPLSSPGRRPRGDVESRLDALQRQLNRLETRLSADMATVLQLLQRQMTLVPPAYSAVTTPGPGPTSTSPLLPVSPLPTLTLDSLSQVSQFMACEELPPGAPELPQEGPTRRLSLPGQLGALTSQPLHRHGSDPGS

SMILES	Ki (Adenosine receptor A2b) [nM]	Ki (Adenosine receptor A3) [nM]	Ki (Adenosine receptor A2a [1]) [nM]	Ki (Adenosine receptor A1) [nM]	other results
Nc1nc(-c2ccco2)c2nnn(Cc3cccnc3)c2n1	225	1020	14.5	931	Activity (Rattus norvegicus [2]): inactive; Activity (Mus musculus [3]): inactive
Nc1nc(-c2ccco2)c2nnn(Cc3ccsc3)c2n1	164	136	1.9	78	Activity (Rattus norvegicus [2]): inactive; Activity (Mus musculus [3]): inactive
Cc1cc(Cn2nnc3c(-c4ccco4)nc(N)nc32)ccc1N					KA [4]: 95 nM; KA (Adenosine receptor A2a [5]): 0.58 nM; Activity (Mus musculus [6]): Active; KA [7]: 31 nM; KA [8]: 1500 nM
Nc1nc(-c2ccco2)c2nnn(Cc3ccc(F)cc3F)c2n1	226	1180	2	118	fold change (FC) (Homo sapiens [9]): > 50; Activity (Mus musculus [10]): inactive; fold change (FC) (Homo sapiens [11]): > 50; Activity (Rattus norvegicus [12]): inactive; Stability (Liver microsomes): Stable; fold change (FC) (Homo sapiens [13]): > 50; solubility [14]: 30 µM (≈ 9.85 µg/mL)
Nc1cccc(Cn2nnc3c(-c4ccco4)nc(N)nc32)c1	270	792	2.5	131	Activity (Mus musculus [15]): Active
Cc1cc(Cn2nnc3c(-c4ccco4)nc(N)nc32)ccc1N [VIPADENANT]					Activity [16]: Not Active; Tmax [17]: 0.5 h; Drug uptake (Brain): 57%; Activity (Mus musculus [18]): Non-toxic; half-life [19]: 2 h; Papp [20]: 11 ×10⁻⁶ cm/s; bioavailability [21]: 35%
CCc1cc(Cn2nnc3c(-c4ccco4)nc(N)nc32)ccc1N	118	221	1	26	Activity (Rattus norvegicus [2]): inactive; Activity (Mus musculus [3]): inactive
Nc1nc(-c2ccco2)c2nnn(Cc3ccccc3N)c2n1	123	302		63	minimal effective dose (Rattus norvegicus [22]): 10 mg/kg; minimal effective dose (Mus musculus [23]): 10 mg/kg
Cc1cc(Cn2nnc3c(-c4ccco4)nc(N)nc32)ccc1N.Cl.Cl					solubility [24]: 18 mg/mL
Nc1nc(-c2ccco2)c2nnn(Cc3cccs3)c2n1	88	123	2.3	117	minimal effective dose (Rattus norvegicus [22]): 30 mg/kg; minimal effective dose (Mus musculus [23]): 30 mg/kg
CNc1ccc(Cn2nnc3c(-c4ccco4)nc(N)nc32)cc1	181	636	1.6	40	Activity (Mus musculus [15]): Active
Cc1ccc(-c2nc(N)nc3c2nnn3Cc2ccccc2F)o1	6	260	2.1	19	minimal effective dose (Rattus norvegicus [22]): 3 mg/kg; Activity (Mus musculus [10]): inactive; Activity (Rattus norvegicus [12]): inactive; Stability (Liver microsomes): Stable; minimal effective dose (Mus musculus [23]): 3 mg/kg; solubility [14]: 30 µM (≈ 9.73 µg/mL)
CCn1c(=O)c2c(nc(/C=C/c3ccc(OC)c(OC)c3)n2C)n(CC)c1=O					Activity (Rattus norvegicus [25]): Active; Activity (Mus musculus [26]): Active
CS(=O)(=O)O.Cc1cc(Cn2nnc3c(-c4ccco4)nc(N)nc32)ccc1N					solubility [24]: 36 mg/mL
CC(C)c1cc(Cn2nnc3c(-c4ccco4)nc(N)nc32)ccc1N	397	251	1.5	50	Activity (Rattus norvegicus [2]): inactive; Activity (Mus musculus [3]): inactive
Nc1ccc(Cn2nnc3c(-c4ccco4)nc(N)nc32)cc1	46	752	1.5	190	Activity (Mus musculus [15]): Active
Nc1nc(-c2ccco2)c2nnn(Cc3ccccc3)c2n1	122	285	1.9	83	Activity (Mus musculus [10]): inactive; Activity (Rattus norvegicus [12]): inactive; Stability (Liver microsomes): Stable; solubility [14]: 30 µM (≈ 8.77 µg/mL)
Nc1nc(-c2ccco2)c2nnn(Cc3ccccn3)c2n1	258	1080	12	1120	Activity (Rattus norvegicus [2]): inactive; Activity (Mus musculus [3]): inactive
